Measured values published in ChEMBL document CHEMBL3046416, “Differential susceptibility to glyphosate among the Conyza weed species in Spain” (J Agric Food Chem, 2010).

Experiments:
[1] = Ratio of ED50 for hairy fleabane Conyza bonariensis to ED50 for tall fleabane Conyza sumatrensis; assay type: functional
Root [2] = assay: Drug absorption in Conyza bonariensis (hairy fleabane) assessed as translocation in root at […] measured after 96 hr by liquid scintillation spectrometry; assay type: ADME
In short: (§1)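 Glyphosate-susceptible plants were grown in pots in a growth chamber (28/18 °C, 16 h photoperiod). They were treated with commercial glyphosate spiked with [14C]glyphosate (0.417 kBq μL-1; 1 g ai L-1, i.e. 200 g ai ha-1 in 200 L). Plants were harvested 96 h after treatment. Unabsorbed label was rinsed from the treated leaf with water-acetone (1:1). Plants were split into treated leaf, rest of shoot and root, and the rinsate was counted by liquid scintillation.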

Leaf [3] = assay: Drug absorption in Conyza canadensis (horseweed) assessed as translocation in treated leaf at […] measured after 96 hr by liquid scintillation spectrometry; assay type: ADME; details: erigeron canadensis, other; in short: as §1
Conyza sumatrensis [4] = assay: Herbicidal activity against Conyza sumatrensis ( tall fleabane) at rosette stage (BBHC14 to 15) assessed as growth inhibition measured after 21 days; assay type: functional
In short: (§2)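 Glyphosate-susceptible plants were grown in a growth chamber (28/18 °C day/night, 16 h photoperiod, 80% RH). Commercial glyphosate was sprayed from 50 cm in a laboratory spray chamber at rosette (BBCH 14-15), or, for C. bonariensis only, also at bolting (BBCH 32) or flowering (BBCH 55). Shoot fresh weight was taken 21 d later as % of untreated. Five replications of three plants each. ED50 came from a log-logistic regression of pooled data.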

Conyza bonariensis [5] = assay: Drug absorption in Conyza bonariensis (hairy fleabane) assessed as translocation in rest of plant at […] measured after 96 hr by liquid scintillation spectrometry; assay type: ADME, organism-based; details: in vivo; in short: as §1
Root [6] = assay: Drug absorption in Conyza sumatrensis (tall fleabane) assessed as translocation in root at […] measured after 96 hr by liquid scintillation spectrometry; assay type: ADME; in short: as §1
Conyza sumatrensis [7] = assay: Drug absorption in Conyza sumatrensis (tall fleabane) assessed as translocation in rest of plant at […] measured after 96 hr by liquid scintillation spectrometry; assay type: ADME, organism-based; details: in vivo; in short: as §1
[8] = Ratio of ED50 for hairy fleabane Conyza canadensis to ED50 for tall fleabane Conyza sumatrensis; assay type: functional
Leaf [9] = assay: Drug absorption in Conyza bonariensis (hairy fleabane) assessed as translocation in treated leaf at […] measured after 96 hr by liquid scintillation spectrometry; assay type: ADME; details: other; in short: as §1
Erigeron canadensis [10] = assay: Herbicidal activity against Conyza canadensis (horseweed) at rosette stage (BBHC14 to 15) assessed as growth inhibition measured after 21 days; assay type: functional; in short: as §2
Root [11] = assay: Drug absorption in Conyza canadensis (horseweed) assessed as translocation in root at […] measured after 96 hr by liquid scintillation spectrometry; assay type: ADME; details: erigeron canadensis; in short: as §1
Conyza bonariensis [12] = assay: Herbicidal activity against Conyza bonariensis (hairy fleabane) at rosette stage (BBHC14 to 15) assessed as growth inhibition measured after 21 days; assay type: functional; in short: as §2
Leaf [13] = assay: Drug absorption in Conyza sumatrensis (tall fleabane) assessed as translocation in treated leaf at […] measured after 96 hr by liquid scintillation spectrometry; assay type: ADME; details: topical_or_ocular; in short: as §1
Conyza bonariensis [14] = assay: Herbicidal activity against Conyza bonariensis (hairy fleabane) at bolting stage (BBHC32) assessed as growth inhibition measured after 21 days; assay type: functional; in short: as §2
Conyza bonariensis [15] = assay: Herbicidal activity against Conyza bonariensis (hairy fleabane) at flowering stage (BBHC55) assessed as growth inhibition measured after 21 days; assay type: functional; in short: as §2
Erigeron canadensis [16] = assay: Drug absorption in Conyza canadensis (horseweed) assessed as translocation in rest of plant at […] measured after 96 hr by liquid scintillation spectrometry; assay type: ADME, organism-based; details: in vivo; in short: as §1

## O=C(O)CNCP(=O)(O)O [GLYPHOSATE]
[1]
  Ratio ED50: 5.4
Root [2]
  Drug transport: 8.3%
Leaf [3]
  Drug transport: 93%
Conyza sumatrensis [4]
  ED50: 2.9 gAi/ha
Conyza bonariensis [5]
  Drug transport: 6.4%
Root [6]
  Drug transport: 11.6%
Conyza sumatrensis [7]
  Drug transport: 5.9%
[8]
  Ratio ED50: 12
Leaf [9]
  Drug transport: 85.2%
Erigeron canadensis [10]
  ED50: 34.9 gAi/ha
Root [11]
  Drug transport: 2.8%
Conyza bonariensis [12]
  ED50: 15.7 gAi/ha
Leaf [13]
  Drug transport: 82.4%
Conyza bonariensis [14]
  ED50: 86.6 gAi/ha
Conyza bonariensis [15]
  ED50: 117.5 gAi/ha
Erigeron canadensis [16]
  Drug transport: 4%
